Bioassay records from PubChem.
A selection: hits, their analogues and other compounds. The true share with any hit is near 9.6%.
HCT116 PTEN-null: PTEN-deleted cell growth suppression; HCT116 PTEN-null viability, CellTiter-Glo, 60 h; active compounds read low; viability, % at 10 µM; 140,000 tested, 1.2% active; AID 827;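 active = viability at or below a set limit, 4 SD under the median of all tested compounds, cut at about 3.7% in these data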;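 also: PTEN knockout HCT116 line with beta catenin targeted HCT116 as companion control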
PMI activator: phosphomannose isomerase (human) activation; AID 1214; P34949; purified human PMI, coupled resazurin fluorescence, 20 min; active compounds read high; 1 = vehicle control, 0 substrate-free wells; 190,000 tested, 0.005% active; activation factor at 20 µM;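 active = activation factor of 2 or more at 20 µM, relative to plate controls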
Target sequence (P34949 whole entry, looked up): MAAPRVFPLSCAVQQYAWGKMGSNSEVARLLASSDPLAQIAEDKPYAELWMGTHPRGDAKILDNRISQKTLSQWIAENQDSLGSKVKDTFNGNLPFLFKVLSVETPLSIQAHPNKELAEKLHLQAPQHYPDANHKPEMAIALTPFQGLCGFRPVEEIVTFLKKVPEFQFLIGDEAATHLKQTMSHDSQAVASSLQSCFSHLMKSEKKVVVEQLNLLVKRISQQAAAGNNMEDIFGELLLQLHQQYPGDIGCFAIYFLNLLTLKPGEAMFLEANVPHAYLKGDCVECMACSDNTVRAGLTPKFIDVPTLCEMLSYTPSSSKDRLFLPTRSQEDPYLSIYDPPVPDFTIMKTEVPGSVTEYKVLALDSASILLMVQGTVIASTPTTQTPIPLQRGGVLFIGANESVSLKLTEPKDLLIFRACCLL
L major viab: Leishmania major promastigote growth inhibition; Leishmania major promastigotes, resazurin fluorescence viability; inhibition, % at 10 µM; 200,000 tested, 9% active; in the data active = inhibition above about 50%;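 also: promastigotes grown with compound for 44 hours at 28 °C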
PMI act satM6P: activators of human phosphomannose isomerase at near-saturating mannose 6-phosphate; coupled PMI enzyme assay, resazurin fluorescence, 20 min; active compounds read high; 1 = untreated enzyme, 0 = substrate-free blank; P34949; 190,000 tested, 0.34% active; activation factor at 20 µM;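 active = activation factor of 2 or more at 20 µM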
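Test system: human phosphomannose isomerase with PGI, G6PDH, diaphorase coupling enzymes / Doses: 20 µM compound, 1% DMSO / Times: enzyme reaction with compound 20 min at room temperature / Measured by: Diaphorase-driven resazurin-to-resorufin fluorescence, excitation 544, emission 590 nm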
HCT116 bCat-KO: beta-catenin-lacking colon tumor cell growth suppression | HCT116 beta-catenin knockout viability, CellTiter-Glo, 60 h; active compounds read low | viability, % at 10 µM | 140,000 tested, 1.5% active | AID 818;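 active = viability at or under a set limit, the compound median less 4 SD, cut at about 6% in these data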
Large screens that a line does not name were inactive.

CCOC(=O)c1cc(-c2ccc(C)cc2)n(CCC(=O)NCCN(C)C)c1C	none
CC(=O)Nc1ccccc1NS(=O)(=O)c1ccc(Cl)cc1	none
O=C(COC(=O)C1CCC1)Nc1ccc(Oc2ccccc2)cc1	L major viab 67
COC(=O)c1ccc2c(=O)n(-c3ccccc3F)c(=S)[nH]c2c1	none (no result: HCT116 PTEN-null, HCT116 bCat-KO)
Cn1c(N)c(Sc2ccc(F)cc2)c(=O)n(C)c1=O	none (no result: HCT116 PTEN-null, HCT116 bCat-KO)
O=C(O)c1ccccc1C(=O)NNc1ccc(Cl)cc1	PMI act satM6P 2.4
COC(=O)CN(Cc1ccccc1)S(=O)(=O)c1ccc(OC)c(OC)c1	none
Cc1cccc(C)c1NC(=S)N(CCN(C)C)C(C)c1ccccn1 (configuration not stated)	none (no result: HCT116 PTEN-null, HCT116 bCat-KO)
O=C(COC(=O)c1ccc2c(c1)C(=O)N(Cc1ccncc1)C2=O)Nc1cccc2ccccc12	none (no result: HCT116 PTEN-null, HCT116 bCat-KO)
C=CCc1c(C)nc(C)nc1N/N=C/c1ccccc1O	L major viab 98.8
Cc1cccc(Nc2ncccc2C(=O)NCc2cccs2)c1C	L major viab 78.8
O=C(NCCc1c[nH]c2ccccc12)C(=O)NCC(c1ccco1)N1CCN(c2ccccc2F)CC1 (configuration not stated)	L major viab 76
O=C(c1ccccc1)c1ccc(N2CCOCC2)c(F)c1	L major viab 53
O=C(N/C(=C/c1cccs1)C(=O)N1CCOCC1)c1ccccc1	none (no result: HCT116 PTEN-null, HCT116 bCat-KO)
CCOC(=O)c1ccc(NC(=O)CN2C(=O)C(CC)SC(CC)C2=O)cc1 (configuration not stated)	none
CC(=O)NN1C(=O)c2ccc(Oc3cccc([N+](=O)[O-])c3)cc2C1=O	none
CN(CCOCCOc1ccc2ccccc2c1)Cc1ccccc1	L major viab 100
Cc1nn(-c2ccccc2)c(Cl)c1/C=N/NC(=O)c1cccnc1	none
O=C(CN1CC(c2ccccc2)CC1=O)N/N=C/c1cc(Br)ccc1O (configuration not stated)	L major viab 98.0
CSc1nsc2nc(=O)c(/C=C3\C(C)=Nc4ccccc43)c(N)n12	none (no result: HCT116 PTEN-null, HCT116 bCat-KO)
O=C(C1CC1)N1CCc2cc(Br)cc(S(=O)(=O)NCCCN3CCCC3)c21	L major viab 99.2
Clc1cccc(OCCN2CCNCC2)c1	L major viab 100
C[C@@H]1NC(=O)c2cc([N+](=O)[O-])cc(I)c2OCC[C@@H](C(=O)NC(CC(=O)O)C(N)=O)NC(=O)[C@H](CC(N)=O)NC1=O (some centres not stated)	none
COc1ccccc1N1CCN(CC(=O)NCC2CCCO2)CC1 (configuration not stated)	none
CC12CCC(c3n[nH]c(=S)nc31)C2(C)C (configuration not stated)	none
O=C1C=C(Nc2ccccc2)CC(c2ccccc2)C1 (configuration not stated)	none (no result: HCT116 PTEN-null, HCT116 bCat-KO)
Cc1cc(C)nc(-n2nc(C)cc2NC(=O)c2cccc(S(=O)(=O)N3CCCCC3)c2)n1	L major viab 72
CCCCOc1ccc(-c2cc(C(=O)NNC(=S)NCC)c3ccccc3n2)cc1	HCT116 PTEN-null 1.8, HCT116 bCat-KO 1.6
O=c1cc(C23CC4CC(CC(C4)C2)C3)[nH][nH]1	none
CC(=O)Nc1ccc(NC(=S)Nc2ccccc2)cc1	none
CCOc1ccccc1-n1c(SCC(=O)Nc2ccc(CC)cc2)nc2n[nH]c(C)c2c1=N	HCT116 PTEN-null 3.7, HCT116 bCat-KO 5.0
CN1C(=O)c2ccccc2Sc2ccc(NC(=O)NC3CC3)cc21	none
CC(C)CC1c2[nH]c3ccccc3c2CCN1C(=O)C1CCOCC1 (configuration not stated)	none (no result: HCT116 PTEN-null, HCT116 bCat-KO)
O=C(c1ccccc1)c1ccc(OCCCCN2CCCCC2)cc1	L major viab 97.7
COc1ccc2c(c1)c1nnc(SCC(=O)N3C(C)CCCC3C)nc1n2C (configuration not stated)	L major viab 78
COc1cc(/C=N/NC(=S)N/N=C/c2cc(OC)c(OC)c(OC)c2)cc(OC)c1OC	L major viab 55
CCCNS(=O)(=O)c1ccc(CCC(=O)N2CCN(c3ccc(F)cc3)CC2)cc1	L major viab 57
COC1(NS(=O)(=O)c2ccc(Br)cc2)C(C)=CC(=O)C=C1C	none (no result: HCT116 PTEN-null, HCT116 bCat-KO)
CC(NC(=O)CCSc1nc(-c2ccc3c(c2)OCO3)cc(C(F)(F)F)n1)c1ccccc1 (configuration not stated)	L major viab 62
COC(=O)c1c(NC(=O)CN2CCC3(O)CCCCC3C2c2ccccc2OC)sc(C)c1C (configuration not stated)	none
O=c1c(Cl)c(N2CCN(c3ccccc3)CC2)cnn1C12CC3CC(CC(C3)C1)C2	none
O=C(c1cccs1)N1N=C(c2ccc(O)cc2)CC1c1ccccc1 (configuration not stated)	L major viab 64
CS(=O)(=O)CCC(C(=O)OCC(=O)c1ccc(Cl)cc1)N1C(=O)c2ccccc2C1=O (configuration not stated)	none
COc1ccc(OC)c(NC(=O)c2ccccc2N(Cc2ccccc2)S(C)(=O)=O)c1	L major viab 79.8 (no result: HCT116 PTEN-null, HCT116 bCat-KO)
CC12CC(NC(=O)N1c1ccc(C(=O)N3CCN(c4ccccn4)CC3)cc1)c1ccccc1O2 (configuration not stated)	none
CC(NC(=O)Cc1cccc(C(F)(F)F)c1)c1ccc(F)cc1 (configuration not stated)	none (no result: HCT116 PTEN-null, HCT116 bCat-KO)
Cc1ccc2nc(NC(=O)COC(=O)c3ccccn3)sc2c1	none (no result: HCT116 PTEN-null, HCT116 bCat-KO)
N#CCCN/N=C(/Cc1nc2ccccc2[nH]1)c1cccc(Cl)c1	L major viab 78
COc1cc(Nc2nc(SCC#N)nc3ccccc23)cc(OC)c1OC	L major viab 53.4
COc1ccc(-n2nnnc2SCc2nc3ccccc3s2)cc1	none
CC(C)(C)c1ccc(C(=O)C2CCCN(C(=O)C3CCOCC3)C2)cc1 (configuration not stated)	none (no result: HCT116 PTEN-null, PMI activator, PMI act satM6P, HCT116 bCat-KO)
Cn1c(-c2ccc(Cl)cc2)cnc1N	none
CCOC(=O)Cn1c(=O)oc2cc(S(=O)(=O)N3CCC(N4CCCCC4)CC3)ccc21	none
O=C1C=C(c2cccs2)C[C@H](c2ccccc2)[C@H]1n1nnc([N+](=O)[O-])n1	HCT116 bCat-KO 4.9
COc1cccc(OC)c1OCCNCCO	none
COCCNC(=O)/C(C#N)=C/C=C/c1ccccc1[N+](=O)[O-]	L major viab 80.9 (no result: HCT116 PTEN-null, HCT116 bCat-KO)
O=C(/C=C/c1ccc(N2CCCCC2)c([N+](=O)[O-])c1)c1ccc(S(=O)(=O)N2CCCC2)cc1	HCT116 PTEN-null 0.7, L major viab 100, HCT116 bCat-KO 0.9
O=S(=O)(c1ccc(Cl)cc1)c1snnc1-c1ccccc1	HCT116 PTEN-null 1.8, L major viab 100.5, HCT116 bCat-KO 2.8
CCN(C(=O)c1cc2cccc(OC)c2oc1=O)c1ccccc1	none
